Activity calls are given as the source filed them. The rule behind the calls is not given here.
Tests used:
[1] = Half life in human liver microsomes at 0.5 uM in presence of NADPH; format: ADME
Outline: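 Test compound incubated with human liver microsomes (1 mg/ml) plus NADPH (1 mM) for 0–45 min. Reactions were stopped and parent remaining in supernatant was quantified by LC–MS/MS. T1/2 was taken from the plot of % remaining versus time. Omeprazole was run as a reference control.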

[2] = target: T1, 5-hydroxytryptamine receptor 6 (Homo sapiens, UniProt P50406); assay: Antagonist activity at human cloned 5-HT6 receptor expressed in HeLa cells assessed as inhibition of 5-HT-stimulated conversion of [alpha-33P]ATP to [33P]cAMP; format: functional, cell-based
[3] = target: T1, 5-hydroxytryptamine receptor 6; assay: Displacement of [3H]LSD from human cloned 5-HT6 receptor expressed in HeLa cells; format: cell-based
[4] = Permeability of the compound; format: ADME; conditions: not told; read-out: permeability
[5] = Ratio of drug level in brain to plasma in rat at 10 mg/kg, ip; format: ADME, organism-based; parameters: dose 10 mg/kg, route intraperitoneal; conditions: read-out: BPR
Outline: (§1)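 Rats received a single intraperitoneal dose of 10 mg/kg. Brain and plasma drug levels were measured 30 minutes post-dose, and the brain/plasma ratio was derived from them.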

[6] = Oral bioavailability in rat; format: ADME, organism-based; conditions: in vivo
Brain = assay: Drug uptake in rat brain at 10 mg/kg, ip; format: ADME, organism-based; parameters: dose 10 mg/kg, route intraperitoneal; conditions: in vivo, read-out: Drug uptake; outline: as §1

T1 sequence (P50406 whole entry): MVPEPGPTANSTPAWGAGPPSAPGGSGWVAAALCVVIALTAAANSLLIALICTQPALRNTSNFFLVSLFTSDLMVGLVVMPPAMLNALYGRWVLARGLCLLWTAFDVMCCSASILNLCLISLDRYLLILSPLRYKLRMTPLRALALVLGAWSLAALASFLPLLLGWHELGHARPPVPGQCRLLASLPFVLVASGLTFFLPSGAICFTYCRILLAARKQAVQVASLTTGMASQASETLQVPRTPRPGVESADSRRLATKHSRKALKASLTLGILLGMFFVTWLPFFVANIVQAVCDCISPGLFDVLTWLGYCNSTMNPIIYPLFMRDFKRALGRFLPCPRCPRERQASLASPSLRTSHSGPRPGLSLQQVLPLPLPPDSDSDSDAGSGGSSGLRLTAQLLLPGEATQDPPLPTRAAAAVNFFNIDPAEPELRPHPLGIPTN

half-life at 0.5 µM [1] [min] | antagonist activity (active/inactive call) [2] | IC50 [3] [nM] | Papp [4] [×10⁻⁶ cm/s] | Kp [5] | bioavailability [6] [%] | concentration (Brain) [nM] | SMILES
7.9 | Active | 55 | – | – | – | – | CSc1nc2c3ccccc3ccn2c(=N)c1S(=O)(=O)c1ccccc1
– | Active | 42 | – | – | – | – | N=c1c(S(=O)(=O)c2ccccc2)c(NCCO)nc2ccccn12
– | Active | 2 | – | – | – | – | CCNc1nc2ccccn2c(=N)c1S(=O)(=O)c1ccccc1
5.2 | Active | – | 17 | 1.2 | < 1 | 1900 | CSc1nc2ccccn2c(=N)c1S(=O)(=O)c1ccccc1
– | Active | 8.8 | – | – | – | – | CSc1nc2ccc(C(N)=O)cn2c(=N)c1S(=O)(=O)c1ccccc1
13.7 | Active | 21 | – | – | – | – | COc1nc2ccccn2c(=N)c1S(=O)(=O)c1ccccc1
– | Active | 28 | – | – | – | – | CSc1nc2ccc(F)cn2c(=N)c1S(=O)(=O)c1ccccc1
2.8 | Active | 120 | – | – | – | – | C/N=c1/c(S(=O)(=O)c2ccccc2)c(SC)nc2ccccn12
3.1 | Active | 22 | – | – | – | – | CSc1nc2ccccn2c(=N)c1S(=O)(=O)c1ccc(F)cc1
7.5 | Active | 56 | – | – | – | – | CSc1nc2ccc(Br)cn2c(=N)c1S(=O)(=O)c1ccccc1
– | Active | 250 | – | – | – | – | C[S+]([O-])c1nc2ccccn2c(=N)c1S(=O)(=O)c1ccccc1 (stereo unspecified)
– | Active | 60 | – | – | – | – | CSc1nc2c(C)cc(Cc3ccccc3)cn2c(=N)c1S(=O)(=O)c1ccccc1
– | Active | 80 | – | – | – | – | CCc1ccn2c(=N)c(S(=O)(=O)c3ccccc3)c(SC)nc2c1
– | Active | 12 | – | – | – | – | CSc1nc2c(C)cc(Br)cn2c(=N)c1S(=O)(=O)c1ccccc1
– | Active | 12 | – | – | – | – | CCOc1nc2ccccn2c(=N)c1S(=O)(=O)c1ccccc1
– | Active | 11 | – | – | – | – | CSc1nc2ccccn2c(=N)c1S(=O)(=O)c1ccccc1Cl
43 | Active | 83 | – | – | – | – | CSc1nc2ccccn2/c(=N\C(C)=O)c1S(=O)(=O)c1ccccc1
40 | Active | 52 | – | – | – | – | CSc1nc2ccccn2c(=O)c1S(=O)(=O)c1ccccc1

half-life at 0.5 µM [1] [min] | antagonist activity (active/inactive call) [2] | IC50 [3] [nM] | Papp [4] [×10⁻⁶ cm/s] | Kp [5] | bioavailability [6] [%] | concentration (Brain) [nM] | SMILES
26 | – | – | – | – | – | – | COc1ccc2[nH]c([S+]([O-])Cc3ncc(C)c(OC)c3C)nc2c1 (stereo unspecified) [OMEPRAZOLE]
3.1 | Active | 18 | – | – | – | – | CSc1nc2ccccn2c(=N)c1S(=O)(=O)c1ccc(Cl)c(Cl)c1
– | Active | 3.4 | – | – | – | – | CSc1nc2c(C)cccn2c(=N)c1S(=O)(=O)c1ccccc1
– | Active | 59 | – | – | – | – | CSc1nc2ccccn2c(=N)c1S(=O)(=O)c1ccc2ccccc2c1
3.9 | Active | 65 | – | – | – | – | CSc1nc2ccccn2c(=N)c1S(=O)(=O)c1ccc(C(C)(C)C)cc1
– | Active | 57 | – | – | – | – | CSc1nc2c3ncccc3ccn2c(=N)c1S(=O)(=O)c1ccccc1
5.5 | Active | 330 | – | – | – | – | CSc1nc2c(Cc3ccccc3)cccn2c(=N)c1S(=O)(=O)c1ccccc1
7.2 | Active | 2.4 | – | – | – | – | CNc1nc2ccccn2c(=N)c1S(=O)(=O)c1ccccc1
4.1 | Active | 50 | – | – | – | – | CSc1nc2ccccn2c(=N)c1S(=O)(=O)c1cc(C)c(Cl)cc1C
– | Active | 28 | – | – | – | – | CSc1nc2ccc(Cl)cn2c(=N)c1S(=O)(=O)c1ccccc1
– | Active | 41 | – | – | – | – | CSc1nc2cc(C)ccn2c(=N)c1S(=O)(=O)c1ccccc1
– | Active | 470 | – | – | – | – | COC(=O)c1ccc2nc(SC)c(S(=O)(=O)c3ccccc3)c(=N)n2c1
2.8 | Active | 420 | – | – | – | – | CSc1nc2ccccn2c(=N)c1S(=O)(=O)c1ccc(OC(F)(F)F)cc1
– | Active | 126 | – | – | – | – | CSc1nc2c(Br)cc(C)cn2c(=N)c1S(=O)(=O)c1ccccc1
– | Active | 1.3 | – | – | – | – | CSc1nc2ccc(C)cn2c(=N)c1S(=O)(=O)c1ccccc1
– | Active | 60 | – | – | – | – | Cc1ccc(Nc2nc3ccc(C)cn3c(=N)c2S(=O)(=O)c2ccccc2)nc1
– | Active | 700 | – | – | – | – | CCCc1ccn2c(=N)c(S(=O)(=O)c3ccccc3)c(SC)nc2c1

Source: ChEMBL document CHEMBL3112552, “Structure activity relationship studies of 3-arylsulfonyl-pyrido[1,2-a]pyrimidin-4-imines as potent 5-HT₆ antagonists” (Bioorg Med Chem, 2014)
